Results from PMC8923061 (ACS Pharmacology & Translational Science, 2022).
Counter-ions that a name gives are not always drawn. Like-named read-outs stand apart in the source and are kept apart here.

Tests used:
[1] = target: LPA1 receptor (Cricetulus griseus, UniProt G3HUC7); type: cell-based, Chinese hamster; conditions: CHOK1/Gα15/GCaMP6s-CAAX
[2] = target: CaV3.3 (Homo sapiens, UniProt Q9P0X4); test: cell-based; type: cell-based; conditions: for potentiator activity at CaV3.3: GCaMP6s-CAAX FLIPR, CRC, EC10 KCl
[3] = target: CaV3.1 (Homo sapiens, UniProt O43497); type: cell-based; conditions: GCaMP6s-CAAX FLIPR, CRC, low CaCl2
Outline: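 HEK293 cells co-expressing CaV3.1, Kir2.3 and GCaMP6s-CAAX in DMEM/F-12 GlutaMAX + 10% FBS + 1.25 μg/mL puromycin. Induced with 1 μg/mL doxycycline, seeded at 16k/well on poly-D-lysine and grown 2 days at 37 °C. Equilibrated ~60 min at room temperature in the dark in buffer (133 mM NaCl, 10 HEPES, 10 glucose, 4 KCl, 1 CaCl2, pH 7.3). Stimulated with 1.5 mM (low) or 5.0 mM (high) CaCl2 on FLIPR Tetra at room temperature; peak over baseline used.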

[4] = target: CaV3.2 (Homo sapiens, UniProt O95180); type: cell-based; conditions: GCaMP6s-CAAX FLIPR, CRC, EC10 KCl
Outline: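 Inducible HEK293 CaV3.2/Kir2.3/GCaMP6s-CAAX cells, with no antibiotics in assay plates. Doxycycline (1 μg/mL) induction, 16k/well, 2 days at 37 °C, then ~60 min at room temperature in buffer of 133 mM NaCl, 10 HEPES, 10 glucose, 4 KCl, 1 CaCl2, pH 7.3. […] Peak response over baseline after each addition.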

[5] = target: C3a receptor (Cricetulus griseus, UniProt A0A061I1T5); type: cell-based, Chinese hamster; conditions: read-out: EC50, increase in fluorescence (C3a receptor); CHOK1/Gα15/GCaMP6s-CAAX
Outline: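 CHOK1-Gα15 cells stably expressing GCaMP6s-CAAX, kept in F-12K + 10% FBS with hygromycin (100 μg/mL) and G-418 (700 μg/mL). Seeded at 16k/well and grown 2 days at 37 °C. Buffer was HBSS + 20 mM HEPES + 0.1% fatty-acid-free BSA, pH 7.3; 30 min at 37 °C in the dark. FLIPR Tetra at 37 °C: ex 470-495/em 515-575 nm, 1 Hz, two additions. Agonist was hC3a; antagonist mode used 20 nM hC3a. Peak over baseline, scaled from buffer (0%) to saturating agonist (100%). Four replicates, two experiments.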

CaV3.3, sequence (Q9P0X4 whole entry): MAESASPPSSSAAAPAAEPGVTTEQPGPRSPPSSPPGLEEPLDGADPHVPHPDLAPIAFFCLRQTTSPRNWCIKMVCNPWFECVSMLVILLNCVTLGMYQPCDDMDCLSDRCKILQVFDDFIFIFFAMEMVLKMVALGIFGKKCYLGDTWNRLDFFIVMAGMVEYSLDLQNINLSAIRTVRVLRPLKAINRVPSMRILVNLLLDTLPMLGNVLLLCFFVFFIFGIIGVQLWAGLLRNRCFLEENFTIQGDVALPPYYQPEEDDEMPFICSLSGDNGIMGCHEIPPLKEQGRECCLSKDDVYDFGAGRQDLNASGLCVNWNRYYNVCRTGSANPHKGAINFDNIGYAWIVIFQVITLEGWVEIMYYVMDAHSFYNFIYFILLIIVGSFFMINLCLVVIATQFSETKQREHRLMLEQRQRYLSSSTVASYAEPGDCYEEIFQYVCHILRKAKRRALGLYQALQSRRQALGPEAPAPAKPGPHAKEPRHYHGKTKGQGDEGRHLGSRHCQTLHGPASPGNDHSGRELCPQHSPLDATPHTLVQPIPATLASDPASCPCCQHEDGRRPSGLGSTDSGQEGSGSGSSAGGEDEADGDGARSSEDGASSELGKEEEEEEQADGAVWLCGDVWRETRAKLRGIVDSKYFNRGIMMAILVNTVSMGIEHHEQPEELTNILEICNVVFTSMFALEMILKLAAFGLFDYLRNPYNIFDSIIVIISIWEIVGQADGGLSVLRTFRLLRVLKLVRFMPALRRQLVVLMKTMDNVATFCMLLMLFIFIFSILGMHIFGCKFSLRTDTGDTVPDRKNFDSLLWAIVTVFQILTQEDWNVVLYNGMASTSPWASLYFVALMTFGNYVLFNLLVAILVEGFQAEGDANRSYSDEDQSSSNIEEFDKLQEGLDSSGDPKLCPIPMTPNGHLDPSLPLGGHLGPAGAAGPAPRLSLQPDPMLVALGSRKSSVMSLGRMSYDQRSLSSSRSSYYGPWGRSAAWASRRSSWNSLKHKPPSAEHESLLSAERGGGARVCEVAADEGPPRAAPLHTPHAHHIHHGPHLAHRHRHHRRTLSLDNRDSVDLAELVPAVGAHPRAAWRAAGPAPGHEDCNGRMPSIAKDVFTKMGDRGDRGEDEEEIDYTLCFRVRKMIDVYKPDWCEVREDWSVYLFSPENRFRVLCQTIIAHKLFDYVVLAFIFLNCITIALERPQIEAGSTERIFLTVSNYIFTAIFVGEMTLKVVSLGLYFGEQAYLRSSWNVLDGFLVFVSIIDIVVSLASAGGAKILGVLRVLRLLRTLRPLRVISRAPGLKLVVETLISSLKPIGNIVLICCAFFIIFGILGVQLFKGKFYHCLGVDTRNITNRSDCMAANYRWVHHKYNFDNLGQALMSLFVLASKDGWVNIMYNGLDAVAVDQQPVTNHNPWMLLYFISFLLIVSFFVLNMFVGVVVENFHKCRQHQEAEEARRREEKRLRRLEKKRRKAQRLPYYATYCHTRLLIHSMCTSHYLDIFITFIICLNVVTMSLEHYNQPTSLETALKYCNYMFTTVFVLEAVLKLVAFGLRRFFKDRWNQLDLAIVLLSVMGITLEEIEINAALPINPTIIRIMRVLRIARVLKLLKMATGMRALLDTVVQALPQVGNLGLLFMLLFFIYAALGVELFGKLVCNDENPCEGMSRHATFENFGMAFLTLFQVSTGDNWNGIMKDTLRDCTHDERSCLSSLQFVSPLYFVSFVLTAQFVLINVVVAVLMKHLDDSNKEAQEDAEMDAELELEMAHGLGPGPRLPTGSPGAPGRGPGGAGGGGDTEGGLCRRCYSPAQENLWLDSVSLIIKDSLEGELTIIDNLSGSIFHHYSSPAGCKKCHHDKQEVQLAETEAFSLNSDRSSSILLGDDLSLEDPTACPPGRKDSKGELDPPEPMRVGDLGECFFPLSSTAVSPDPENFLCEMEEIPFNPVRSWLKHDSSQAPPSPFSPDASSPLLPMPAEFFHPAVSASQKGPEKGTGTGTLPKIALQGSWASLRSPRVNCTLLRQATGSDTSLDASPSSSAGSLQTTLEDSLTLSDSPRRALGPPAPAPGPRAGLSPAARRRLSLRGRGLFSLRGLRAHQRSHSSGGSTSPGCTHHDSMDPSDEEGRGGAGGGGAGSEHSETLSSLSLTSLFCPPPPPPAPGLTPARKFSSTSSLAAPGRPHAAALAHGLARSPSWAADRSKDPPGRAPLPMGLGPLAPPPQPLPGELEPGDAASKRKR
CaV3.1, sequence (O43497 whole entry): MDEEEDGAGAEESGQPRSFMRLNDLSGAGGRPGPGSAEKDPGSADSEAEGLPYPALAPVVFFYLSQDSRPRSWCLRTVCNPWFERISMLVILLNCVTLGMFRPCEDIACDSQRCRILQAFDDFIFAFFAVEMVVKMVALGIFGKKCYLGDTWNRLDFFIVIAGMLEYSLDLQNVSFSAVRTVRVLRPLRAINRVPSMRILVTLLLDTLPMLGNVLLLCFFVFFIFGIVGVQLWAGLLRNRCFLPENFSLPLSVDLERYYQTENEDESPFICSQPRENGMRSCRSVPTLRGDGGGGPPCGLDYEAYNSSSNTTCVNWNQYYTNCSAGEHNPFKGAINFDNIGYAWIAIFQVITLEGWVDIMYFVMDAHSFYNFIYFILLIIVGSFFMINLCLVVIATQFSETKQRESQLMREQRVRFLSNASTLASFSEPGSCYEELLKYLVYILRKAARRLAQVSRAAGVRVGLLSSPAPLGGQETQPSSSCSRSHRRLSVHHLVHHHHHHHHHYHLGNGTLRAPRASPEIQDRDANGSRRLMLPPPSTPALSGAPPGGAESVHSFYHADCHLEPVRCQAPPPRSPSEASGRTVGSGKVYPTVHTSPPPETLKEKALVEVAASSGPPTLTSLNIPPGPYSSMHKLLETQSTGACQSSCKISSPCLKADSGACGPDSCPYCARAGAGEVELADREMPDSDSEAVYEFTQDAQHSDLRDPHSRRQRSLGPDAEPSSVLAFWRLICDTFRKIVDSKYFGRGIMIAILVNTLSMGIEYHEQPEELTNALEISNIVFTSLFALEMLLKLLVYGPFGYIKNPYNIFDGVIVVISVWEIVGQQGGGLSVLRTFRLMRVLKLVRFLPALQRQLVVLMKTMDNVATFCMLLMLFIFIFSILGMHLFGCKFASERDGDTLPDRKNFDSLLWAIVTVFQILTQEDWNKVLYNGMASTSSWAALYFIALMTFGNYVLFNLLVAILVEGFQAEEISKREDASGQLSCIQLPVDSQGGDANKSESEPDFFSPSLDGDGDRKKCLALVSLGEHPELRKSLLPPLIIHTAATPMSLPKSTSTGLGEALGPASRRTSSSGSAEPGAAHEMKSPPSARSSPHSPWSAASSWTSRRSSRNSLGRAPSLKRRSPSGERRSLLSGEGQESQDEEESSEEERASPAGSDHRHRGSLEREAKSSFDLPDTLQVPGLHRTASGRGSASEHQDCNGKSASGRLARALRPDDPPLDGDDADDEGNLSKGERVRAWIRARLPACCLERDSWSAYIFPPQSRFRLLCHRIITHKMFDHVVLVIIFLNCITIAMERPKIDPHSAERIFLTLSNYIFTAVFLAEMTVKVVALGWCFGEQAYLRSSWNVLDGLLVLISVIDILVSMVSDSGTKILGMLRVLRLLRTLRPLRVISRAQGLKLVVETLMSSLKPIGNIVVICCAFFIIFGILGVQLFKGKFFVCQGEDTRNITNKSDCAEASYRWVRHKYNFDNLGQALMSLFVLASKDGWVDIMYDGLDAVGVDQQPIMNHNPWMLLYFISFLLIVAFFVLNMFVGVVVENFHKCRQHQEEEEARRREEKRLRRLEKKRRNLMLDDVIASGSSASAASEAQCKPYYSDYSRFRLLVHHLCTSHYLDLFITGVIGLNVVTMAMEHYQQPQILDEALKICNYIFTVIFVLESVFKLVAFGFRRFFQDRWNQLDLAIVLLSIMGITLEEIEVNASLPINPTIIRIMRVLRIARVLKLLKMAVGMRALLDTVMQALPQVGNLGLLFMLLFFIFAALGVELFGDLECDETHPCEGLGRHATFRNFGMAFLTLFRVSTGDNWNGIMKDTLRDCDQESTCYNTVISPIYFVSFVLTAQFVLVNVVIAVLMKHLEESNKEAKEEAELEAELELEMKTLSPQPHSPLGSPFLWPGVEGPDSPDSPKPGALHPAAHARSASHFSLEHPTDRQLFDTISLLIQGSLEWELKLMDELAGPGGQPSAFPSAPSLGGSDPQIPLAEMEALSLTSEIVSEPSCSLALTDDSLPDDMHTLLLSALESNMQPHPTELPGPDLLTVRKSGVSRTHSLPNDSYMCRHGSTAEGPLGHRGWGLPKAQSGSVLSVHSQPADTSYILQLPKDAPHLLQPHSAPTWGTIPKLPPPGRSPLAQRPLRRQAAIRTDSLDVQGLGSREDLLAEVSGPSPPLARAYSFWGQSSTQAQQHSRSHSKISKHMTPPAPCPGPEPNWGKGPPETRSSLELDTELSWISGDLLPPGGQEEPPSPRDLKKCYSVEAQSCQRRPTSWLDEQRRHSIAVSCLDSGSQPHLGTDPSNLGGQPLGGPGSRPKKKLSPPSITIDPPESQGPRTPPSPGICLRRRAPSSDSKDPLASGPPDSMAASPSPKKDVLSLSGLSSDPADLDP
LPA1 receptor, sequence (G3HUC7 1-364): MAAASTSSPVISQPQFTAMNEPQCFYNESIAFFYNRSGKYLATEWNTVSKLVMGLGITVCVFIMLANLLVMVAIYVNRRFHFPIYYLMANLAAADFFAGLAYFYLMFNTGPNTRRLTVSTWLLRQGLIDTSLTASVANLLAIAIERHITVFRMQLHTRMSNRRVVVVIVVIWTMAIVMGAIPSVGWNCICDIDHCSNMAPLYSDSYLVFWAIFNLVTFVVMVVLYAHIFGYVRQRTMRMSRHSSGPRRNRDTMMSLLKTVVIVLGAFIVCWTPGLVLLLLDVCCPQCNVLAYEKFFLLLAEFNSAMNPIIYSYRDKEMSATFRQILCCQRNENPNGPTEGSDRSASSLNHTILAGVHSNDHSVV

Cc1noc(-c2ccc(-c3ccc(CC(=O)O)cc3)cc2)c1NC(=O)O[C@H](C)c1ccccc1 [AM095]
IC50 ([1]; read-out: IC50, block of LPA1-mediated signal, EC80 agonist): 0.24 ± 0.02 µM

CCOC(=O)C1=C(N2CCCCC2)C2(CC1=O)C(=O)N=C1C(C)=CC=CN12 (centres unmarked) [SAK3]
potentiator activity at CaV3.3 [2]: neither SAK3 (Figure 3D) nor ST-101 (Supporting Information Figure S3) displayed potentiator activity
potentiator activity at CaV3.1 [3]: neither SAK3 (Figure 3D) nor ST-101 (Supporting Information Figure S3) displayed potentiator activity
potentiator activity at CaV3.2 [4]: neither SAK3 (Figure 3D) nor ST-101 (Supporting Information Figure S3) displayed potentiator activity

O=C1N=C2C=CC=CN2C12Cc1ccccc1C2 [ST-101]
potentiator activity at CaV3.3 [2]: neither SAK3 (Figure 3D) nor ST-101 (Supporting Information Figure S3) displayed potentiator activity
potentiator activity at CaV3.1 [3]: neither SAK3 (Figure 3D) nor ST-101 (Supporting Information Figure S3) displayed potentiator activity
potentiator activity at CaV3.2 [4]: neither SAK3 (Figure 3D) nor ST-101 (Supporting Information Figure S3) displayed potentiator activity

CC1=C(C(=O)OC(C)C)C(c2cccc([N+](=O)[O-])c2)C(C(=O)OC2CN(C(c3ccccc3)c3ccccc3)C2)=C(N)N1 (centres unmarked) [azelnidipine]
IC50 [2]: 26 µM

Fc1ccc(C(c2ccc(F)cc2)N2CCN(C/C=C/c3ccccc3)CC2)cc1 [flunarizine dihydrochloride]
IC50 [2]: 1.2 µM

CCOC(=O)Nc1ccc(NCc2ccc(F)cc2)nc1N [flupirtine maleate]
IC50 [2]: 3.5 µM

COC(=O)C1=C(C)NC(C)=C(C(=O)OC(C)(C)CN(C)CCC(c2ccccc2)c2ccccc2)C1c1cccc([N+](=O)[O-])c1 (centres unmarked) [lercanidipine hydrochloride]
IC50 [2]: 0.41 µM

CN(C)C(=O)C(CCN1CCC(O)(c2ccc(Cl)cc2)CC1)(c1ccccc1)c1ccccc1 [loperamide hydrochloride]
IC50 [2]: 1.3 µM

CC(C)c1ccc(CC(=O)N[C@H](C)c2ccc(OCC(F)(F)F)cn2)cc1 [mk-8998]
IC50 [2]: 0.037 µM

COC(=O)C1=C(C)NC(C)=C(C(=O)OCCN(C)Cc2ccccc2)C1c1cccc([N+](=O)[O-])c1 (centres unmarked) [nicardipine hydrochloride]
IC50 [2]: 2.1 µM

CCOC(=O)C1=C(C)NC(C)=C(C(=O)OC)C1c1cccc([N+](=O)[O-])c1 (centres unmarked) [nitrendipine]
IC50 [2]: 18 µM

CCOC(=O)Nc1ccc(NCc2ccc(F)cc2)cc1N [retigabine]
IC50 [2]: 9.4 µM

C[C@@H](NC(=O)Cc1ccc(C2CC2)cc1)c1ccc(OCC(F)(F)F)cn1 [tta-a2]
effect on KCl-induced CaV3.3-dependent fluorescence signal [2]: blocked
IC50 ([2]; read-out: IC50 against CaV3.3): 0.053 µM

human C3a [hC3a]
EC50 [5]: 0.0045 ± 0.0005 µM

lysoPA18:1
EC50 ([1]; read-out: EC50, increase in fluorescence (LPA1 receptor agonist)): 1.01 ± 0.19 µM
